Source: ChEMBL document CHEMBL1156470, “Inhibition of the activation of multiple serine proteases with a cathepsin C inhibitor requires sustained exposure to prevent pro-enzyme processing” (J Biol Chem, 2007)
The source made the active and inactive calls. The calls are words filed in the database; no cut-off is given here.

Experiments:
Cathepsin S = Cathepsin S (Homo sapiens, UniProt P25774); experiment: Inhibition of human recombinant cathepsin S after 10 mins
[1] = target: T1, Neutrophil elastase (Mus musculus) (UniProt Q3UP87); conditions: EcoM-G, 1 uM
T1 sequence (whole entry): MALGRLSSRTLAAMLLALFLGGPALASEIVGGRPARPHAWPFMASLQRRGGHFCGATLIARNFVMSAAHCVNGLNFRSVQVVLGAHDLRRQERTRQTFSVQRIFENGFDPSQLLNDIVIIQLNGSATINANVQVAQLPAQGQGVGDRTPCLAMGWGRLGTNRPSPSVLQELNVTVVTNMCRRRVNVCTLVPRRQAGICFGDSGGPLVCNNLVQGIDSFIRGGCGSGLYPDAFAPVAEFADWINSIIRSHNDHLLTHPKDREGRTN

[2] = target: T2, Cathepsin G (Mus musculus) (UniProt P28293); experiment: Inhibition of cathepsin G activity in beta-estradiol differentiated mouse EcoM-G cells at 10 uM after 24 hrs in the absence of estradiol; type: cell-based
T2 sequence (whole entry): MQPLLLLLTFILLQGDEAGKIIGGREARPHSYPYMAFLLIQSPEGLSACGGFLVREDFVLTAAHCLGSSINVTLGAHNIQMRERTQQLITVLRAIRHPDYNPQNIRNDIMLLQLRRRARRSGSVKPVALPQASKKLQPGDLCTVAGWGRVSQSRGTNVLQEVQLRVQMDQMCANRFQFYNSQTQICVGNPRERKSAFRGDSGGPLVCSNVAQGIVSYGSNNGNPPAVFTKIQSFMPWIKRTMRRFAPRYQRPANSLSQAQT
Summary of the method: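 EcoM-G cells seeded without β-estradiol to differentiate. 10 μM compound or vehicle added 24 h after estrogen removal, and aliquots taken over time up to 3 days. CG activity in extracts measured with 1 mM Suc-Ala-Ala-Pro-Phe-pNA, absorbance at 405 nm over 5 min, in 100 mM Tris pH 7.5, 1 M NaCl.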

Cathepsin G [3] = target: T3, Cathepsin G (Homo sapiens, UniProt P08311); experiment: Inhibition of cathepsin G in human U937 cells; type: cell-based, U-937
T3 sequence (P08311 whole entry): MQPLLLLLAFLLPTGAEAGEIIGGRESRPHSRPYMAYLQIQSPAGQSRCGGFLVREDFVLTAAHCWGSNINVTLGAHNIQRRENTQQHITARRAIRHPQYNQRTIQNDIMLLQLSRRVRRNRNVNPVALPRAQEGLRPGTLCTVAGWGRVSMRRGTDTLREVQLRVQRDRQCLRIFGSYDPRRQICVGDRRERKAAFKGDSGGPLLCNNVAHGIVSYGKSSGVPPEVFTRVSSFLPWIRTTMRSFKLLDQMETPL

[4] = target: T1, Neutrophil elastase (Mus musculus); conditions: EcoM-G, 1 uM; remark: listed apart in the source
Dipeptidyl peptidase 1 [5] = target: T4, Dipeptidyl peptidase 1 (Homo sapiens, UniProt P53634); experiment: Inhibition of human recombinant cathepsin C after 10 mins
Summary of the method: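 Recombinant human cathepsin C at 1 nM in 25 mM MES pH 6.0, 50 mM NaCl, 5 mM DTT, with 50 μM Gly-Arg-AMC (twice Km). Enzyme preincubated with inhibitor 10 min, then substrate added, at room temperature. Fluorogenic AMC release.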

Dipeptidyl peptidase 1 [6] = target: T4, Dipeptidyl peptidase 1; experiment: Inhibition of intracellular cathepsin C active site in human U937 cells assessed as reduction of Ala-4[125I]Phe-DMK labeled 23 kDa protein at 10 uM by autoradiography based pulse chase assay; type: cell-based; conditions: U-937
Summary of the method: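 U937 cells (200,000) preincubated 30 min with 10 μM competitor or 0.5% Me₂SO, then labelled 15 min with 0.5 nM Ala-4-[¹²⁵I]Phe-DMK. Quenched with 1 μM unlabelled probe, washed, and lysed in 20 mM MES pH 6.0, 50 mM NaCl, 0.5% NP-40. Run on reducing 10–20% SDS-PAGE; film exposed 6–24 h.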

Cathepsin G [7] = target: T5, Cathepsin G (Mus musculus, UniProt P28293); experiment: Inhibition of cathepsin G activation in beta-estradiol differentiated mouse EcoM-G cells after 24 hrs; type: cell-based
T5 sequence (P28293 whole entry): T2 sequence (whole entry)
Summary of the method: (§1)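 EcoM-G cells (cultures <3 months old) washed and seeded at 0.5×10^6 cells/ml without β-estradiol. After 24 h, compound added in Me₂SO (final 0.5%), then cells differentiated a further 24 h, harvested and lysed. NE assayed with 400 μM MeOSuc-AAPV-AMC, CG with 1 mM Suc-AAPF-pNA (405 nm, 5 min), Pr-3 with 10 μM internally quenched substrate (ex 328/em 393 nm), all from the same lysates. IC50 from four-parameter Hill fit.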

Myeloblastin = target: T6, Myeloblastin (Mus musculus, UniProt Q61096); experiment: Inhibition of proteinase-3 activation in beta-estradiol differentiated mouse EcoM-G cells after 24 hrs; type: cell-based; summary of the method: as §1
T6 sequence (Q61096 whole entry): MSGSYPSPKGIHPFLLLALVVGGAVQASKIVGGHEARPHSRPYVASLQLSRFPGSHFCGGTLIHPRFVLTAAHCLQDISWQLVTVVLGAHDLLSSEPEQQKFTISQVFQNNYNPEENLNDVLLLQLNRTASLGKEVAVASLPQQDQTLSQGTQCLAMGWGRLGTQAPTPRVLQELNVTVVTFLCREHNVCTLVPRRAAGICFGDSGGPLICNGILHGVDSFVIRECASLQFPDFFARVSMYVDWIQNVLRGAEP

U-937 = experiment: Cytotoxicity against human U937 cells at 30 uM after 72 hrs annexin-V propidium iodide method; type: functional
Summary of the method: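 U937 plated at 0.4×10^6 cells/ml, compound in Me₂SO (final 0.5%). Cells harvested and re-seeded every 24 h in medium with freshly added inhibitor, for 72 h. Viability by annexin V-FITC/propidium iodide two-colour flow cytometry; cells negative for both stains counted viable.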

T4 sequence (P53634 25-134 limits assumed): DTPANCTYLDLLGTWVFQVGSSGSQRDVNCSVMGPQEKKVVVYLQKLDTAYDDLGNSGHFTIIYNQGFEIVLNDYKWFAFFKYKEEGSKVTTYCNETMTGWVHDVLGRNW
T4 sequence (P53634 231-394 limits assumed): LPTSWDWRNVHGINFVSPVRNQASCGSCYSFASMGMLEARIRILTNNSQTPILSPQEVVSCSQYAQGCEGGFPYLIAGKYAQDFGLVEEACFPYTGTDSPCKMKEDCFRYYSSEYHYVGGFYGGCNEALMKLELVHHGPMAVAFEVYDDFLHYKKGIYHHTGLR
T4 sequence (P53634 395-463 limits assumed): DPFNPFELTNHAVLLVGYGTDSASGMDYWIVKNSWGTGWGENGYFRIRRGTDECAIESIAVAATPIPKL
Chain of Cathepsin S (P25774 whole entry): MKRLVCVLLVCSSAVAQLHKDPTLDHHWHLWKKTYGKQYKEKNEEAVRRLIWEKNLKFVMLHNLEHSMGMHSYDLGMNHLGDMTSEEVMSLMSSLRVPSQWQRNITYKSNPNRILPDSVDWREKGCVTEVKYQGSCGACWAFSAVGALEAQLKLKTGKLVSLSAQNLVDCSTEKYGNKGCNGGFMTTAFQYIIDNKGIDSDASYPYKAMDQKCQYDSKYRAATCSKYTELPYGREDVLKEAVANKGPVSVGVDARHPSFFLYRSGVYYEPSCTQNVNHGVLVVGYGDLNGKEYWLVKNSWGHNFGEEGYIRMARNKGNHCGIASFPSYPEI

IC50 (Cathepsin S): 5.9 µM
inhibition [1]: 80%
Activity [2]: Active
IC50 (Cathepsin G [3]): > 50 µM
inhibition [4]: > 90%
IC50 (Dipeptidyl peptidase 1 [5]): 0.014 µM
Activity (Dipeptidyl peptidase 1 [6]): Active
IC50 (Cathepsin G [7]): 0.48 µM
IC50 (Myeloblastin): 0.14 µM
Compound: N#C[C@@]1(NC(=O)[C@@H](N)Cc2cccs2)C[C@@H]1c1ccccc1.O=C(O)C(F)(F)F
Activity (U-937): 100%
